# PMC6279241 (Science signaling, 2018)
# Key:
# 92.1 cells = test: Block of FR-elicited re-differentiation; type: cell-based, human; conditions: 92.1, 7 days GSK503 and 3 days FR
# PRC2 (Ezh1/2) = test: Histone H3; type: cell-based, human; conditions: 92.1, 7 days GSK503, immunoblot
# Procedure, shortened: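 92.1 cells were treated with GSK503 for 7 days, and histones were isolated with a purification kit. Samples ran on 15% SDS-PAGE, were blotted to PVDF, blocked in 5% milk/TBST, and detected with IRDye-coupled secondary antibodies. H3K27me3 densitometry was normalized to total H3 and compared with DMSO control. Three independent experiments.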
smiles,measurement,setting,value
Cc1cc(C)c(CNC(=O)c2cc(-c3ccc(N4CCN(C)CC4)nc3)cc3c2c(C)cn3C(C)C)c(=O)[nH]1 [GSK503],Ability of FR to re-differentiate cells (morphology and pigmentation),92.1 cells,blocked
same,Histone H3(Lys27) trimethylation,PRC2 (Ezh1/2),reduced
